pIC50: −log10 of the molar value.
How the values were obtained:
[1] = Mitochondrial toxicity in human 786-O cells measured after 6 hrs by MitoTracker Red chloromethyl-X-rosamine based assay; assay type: cell-based, 786-0
[2] = Cytotoxicity against human THP1 cells after 72 hrs by MTT assay; assay type: cell-based, THP-1; settings: read-out: NOAEL
Cytochrome P450 2C9 = Cytochrome P450 2C9 (Homo sapiens, UniProt P11712); test: Inhibition of human CYP2C9 expressed in baculovirus infected insect cells using beetle D-luciferin as substrate preincubated for 30 mins followed by NADPH addition and measured after 30 mins by CYP450-Glo assay
Cytochrome P450 3A4 = Cytochrome P450 3A4 (Homo sapiens, UniProt P08684); test: Inhibition of human CYP3A4 expressed in baculovirus infected insect cells using beetle D-luciferin as substrate preincubated for 30 mins followed by NADPH addition and measured after 30 mins by CYP450-Glo assay
[3] = Selectivity ratio of IC50 for Leishmania major pteridine reductase 1 to IC50 for N-terminal His-tagged Trypanosoma brucei pteridine reductase 1
Trypanosoma cruzi = test: Growth inhibition of trypomastigote form of Trypanosoma cruzi Y infected in human U2OS cells at 50 uM measured after 72 hrs by DRAQ5 DNA dye based confocal microscopic analysis relative to control; assay type: organism-based; settings: for inhibition at 50 µM: Trypanosoma cruzi, Y, U2OS, read-out: GI; for growth inhibition (GI): trypanosoma cruzi, 50 µM
Trypanosoma brucei [4] = test: Inhibition of N-terminal His-tagged Trypanosoma brucei pteridine reductase 1 at 50 uM using di-hydrobiopterine as substrate measured at 1 min interval for 50 mins in presence of NADPH relative to control
In short: (§1)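 Photometric PTR1 assay with NADPH and dihydrobiopterin substrate. H₄B formation is coupled non-enzymatically to cytochrome c reduction, read as signal increase at 550 nm.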

Cytochrome P450 2C19 = Cytochrome P450 2C19 (Homo sapiens, UniProt P33261); test: Inhibition of human CYP2C19 expressed in baculovirus infected insect cells using beetle D-luciferin as substrate preincubated for 30 mins followed by NADPH addition and measured after 30 mins by CYP450-Glo assay
Cytochrome P450 2D6 = Cytochrome P450 2D6 (Homo sapiens, UniProt P10635); test: Inhibition of human CYP2D6 expressed in baculovirus infected insect cells using beetle D-luciferin as substrate preincubated for 30 mins followed by NADPH addition and measured after 30 mins by CYP450-Glo assay
Pteridine reductase 1 = biological target: T1, Pteridine reductase 1 (Leishmania major, UniProt Q01782); test: Inhibition of Leishmania major pteridine reductase 1 using di-hydrobiopterine as substrate in presence of NADPH; settings: read-out: IC50; in short: as §1
T1 sequence (Q01782 whole entry): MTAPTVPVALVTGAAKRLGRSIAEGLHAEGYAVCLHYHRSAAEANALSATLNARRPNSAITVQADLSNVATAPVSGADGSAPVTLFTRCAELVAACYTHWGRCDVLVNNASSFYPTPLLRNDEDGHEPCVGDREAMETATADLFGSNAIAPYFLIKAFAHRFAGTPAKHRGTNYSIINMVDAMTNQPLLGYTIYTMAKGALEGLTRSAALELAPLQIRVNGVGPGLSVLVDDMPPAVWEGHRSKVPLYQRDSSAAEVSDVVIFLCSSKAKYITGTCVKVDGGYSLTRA

Cytochrome P450 1A2 = biological target: T2, Cytochrome P450 1A2 (Homo sapiens, UniProt P05177); test: Inhibition of human CYP1A2 expressed in baculovirus infected insect cells using beetle D-luciferin as substrate preincubated for 30 mins followed by NADPH addition and measured after 30 mins by CYP450-Glo assay
T2 sequence (P05177 whole entry): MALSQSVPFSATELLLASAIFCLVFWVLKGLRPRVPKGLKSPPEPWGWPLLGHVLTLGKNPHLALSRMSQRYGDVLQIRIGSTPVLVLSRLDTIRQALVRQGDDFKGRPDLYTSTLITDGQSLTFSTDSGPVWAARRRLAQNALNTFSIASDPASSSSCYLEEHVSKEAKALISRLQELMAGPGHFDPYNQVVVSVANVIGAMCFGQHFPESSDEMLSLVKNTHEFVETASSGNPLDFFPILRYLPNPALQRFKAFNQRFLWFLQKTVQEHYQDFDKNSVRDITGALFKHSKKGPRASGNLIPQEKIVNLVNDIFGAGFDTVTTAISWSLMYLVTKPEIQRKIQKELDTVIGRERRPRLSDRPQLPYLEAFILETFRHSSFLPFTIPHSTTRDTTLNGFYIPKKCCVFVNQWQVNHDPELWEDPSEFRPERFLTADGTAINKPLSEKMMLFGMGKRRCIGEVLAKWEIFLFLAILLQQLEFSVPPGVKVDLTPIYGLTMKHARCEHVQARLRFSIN

[5] = Cytotoxicity against human U2OS cells assessed as reduction in cell number; assay type: cell-based
[6] = Inhibition of N-terminal His-tagged Trypanosoma brucei pteridine reductase 1 using di-hydrobiopterine as substrate measured at 1 min interval for 50 mins in presence of NADPH; in short: as §1
Trypanosoma brucei [7] = test: Growth inhibition of Trypanosoma brucei bloodstream forms at 10 uM measured after 72 hrs by resazurin-based fluorescence assay relative to control; assay type: organism-based; settings: Trypanosoma brucei, read-out: GI
Trypanosoma brucei [8] = test: Inhibition of PTR1 in Trypanosoma brucei bloodstream forms assessed as potentiation of methotrexate-induced parasitic cell growth inhibition at 10 uM measured after 72 hrs by resazurin-based fluorescence assay (reference value: 19 +/- 6%)
In short: (§2)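 Bloodstream-form T. brucei resazurin assay: 72 h at 37 °C, 5% CO₂, then fluorescence at ex 540/em 620 nm. Benzothiazole was tested at 10 μM alone and with 4 μM methotrexate. The index is the combination's activity divided by the sum of the activities of 10 μM benzothiazole and 4 μM methotrexate given separately.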

[9] = Cytotoxicity against human A549 cells after 48 hrs by Celltiter-glo assay; assay type: cell-based
Trypanosoma brucei [10] = test: Inhibition of PTR1 in Trypanosoma brucei bloodstream forms assessed as potentiation of methotrexate-induced parasitic cell growth inhibition by measuring potentiation index at 10 uM measured after 72 hrs by resazurin-based fluorescence assay relative to control (methotrexate); assay type: functional; in short: as §2
[11] = biological target: T3, Pteridine reductase 1 (Leishmania major) (UniProt Q01782); test: Inhibition of Leishmania major pteridine reductase 1 at 50 uM using di-hydrobiopterine as substrate in presence of NADPH relative to control; in short: as §1
T3 sequence (whole entry): T1 sequence (Q01782 whole entry)

Leishmania infantum = test: Growth inhibition of luciferase expressing Leishmania infantum axenic amastigotes infected in human THP1 cells at 10 uM measured after 72 hrs by steady-glo luminescence assay relative to control; assay type: organism-based; settings: for growth inhibition (GI): leishmania infantum, 72 h, 10 µM
[12] = biological target: Voltage-gated inwardly rectifying potassium channel KCNH2 (Homo sapiens, UniProt Q12809); test: Displacement of Tracer Red from human ERG by fluorescence polarization assay
Voltage-gated inwardly rectifying potassium channel KCNH2, sequence (Q12809 whole entry): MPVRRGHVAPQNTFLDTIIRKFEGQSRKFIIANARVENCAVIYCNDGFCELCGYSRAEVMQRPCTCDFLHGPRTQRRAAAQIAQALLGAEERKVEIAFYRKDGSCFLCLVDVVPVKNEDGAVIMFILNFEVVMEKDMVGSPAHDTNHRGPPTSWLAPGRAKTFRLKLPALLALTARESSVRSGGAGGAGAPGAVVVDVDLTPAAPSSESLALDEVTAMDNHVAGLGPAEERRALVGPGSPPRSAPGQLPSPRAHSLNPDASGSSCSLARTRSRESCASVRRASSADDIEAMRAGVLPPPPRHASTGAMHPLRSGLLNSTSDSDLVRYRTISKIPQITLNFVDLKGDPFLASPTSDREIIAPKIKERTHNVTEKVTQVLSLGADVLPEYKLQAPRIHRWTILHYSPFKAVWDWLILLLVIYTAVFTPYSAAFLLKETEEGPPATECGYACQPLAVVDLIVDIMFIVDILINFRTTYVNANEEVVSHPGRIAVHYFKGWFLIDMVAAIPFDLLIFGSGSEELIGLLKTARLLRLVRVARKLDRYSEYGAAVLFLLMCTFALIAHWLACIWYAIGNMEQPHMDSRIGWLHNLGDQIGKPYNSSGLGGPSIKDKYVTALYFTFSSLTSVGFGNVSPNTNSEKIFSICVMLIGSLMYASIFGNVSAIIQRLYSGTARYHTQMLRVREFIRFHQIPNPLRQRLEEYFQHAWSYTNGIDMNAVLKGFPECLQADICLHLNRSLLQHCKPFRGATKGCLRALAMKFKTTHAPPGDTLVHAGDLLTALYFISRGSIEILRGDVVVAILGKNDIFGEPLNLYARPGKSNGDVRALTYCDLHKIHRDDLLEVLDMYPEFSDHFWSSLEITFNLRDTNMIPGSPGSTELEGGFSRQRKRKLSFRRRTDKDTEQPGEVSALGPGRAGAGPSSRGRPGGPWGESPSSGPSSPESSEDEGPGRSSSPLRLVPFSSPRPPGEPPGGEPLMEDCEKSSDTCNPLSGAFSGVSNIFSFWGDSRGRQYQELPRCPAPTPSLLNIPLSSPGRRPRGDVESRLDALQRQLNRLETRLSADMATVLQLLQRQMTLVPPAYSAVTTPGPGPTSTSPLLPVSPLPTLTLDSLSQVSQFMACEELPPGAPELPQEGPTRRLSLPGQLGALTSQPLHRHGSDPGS

Cytochrome P450 3A4, sequence (P08684 whole entry): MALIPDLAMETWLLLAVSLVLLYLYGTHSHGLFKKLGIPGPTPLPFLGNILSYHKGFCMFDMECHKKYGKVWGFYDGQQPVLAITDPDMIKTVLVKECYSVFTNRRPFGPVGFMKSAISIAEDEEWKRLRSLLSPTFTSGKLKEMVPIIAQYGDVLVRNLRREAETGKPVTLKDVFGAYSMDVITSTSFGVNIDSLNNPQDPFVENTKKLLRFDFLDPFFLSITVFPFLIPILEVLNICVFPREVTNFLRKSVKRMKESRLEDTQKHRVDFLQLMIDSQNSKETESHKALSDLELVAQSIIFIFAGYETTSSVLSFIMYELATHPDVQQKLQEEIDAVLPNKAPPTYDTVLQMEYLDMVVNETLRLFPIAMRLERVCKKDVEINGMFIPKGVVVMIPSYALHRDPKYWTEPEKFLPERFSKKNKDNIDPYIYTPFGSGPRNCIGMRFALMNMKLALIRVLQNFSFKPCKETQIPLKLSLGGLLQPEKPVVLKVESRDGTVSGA
Cytochrome P450 2D6, sequence (P10635 whole entry): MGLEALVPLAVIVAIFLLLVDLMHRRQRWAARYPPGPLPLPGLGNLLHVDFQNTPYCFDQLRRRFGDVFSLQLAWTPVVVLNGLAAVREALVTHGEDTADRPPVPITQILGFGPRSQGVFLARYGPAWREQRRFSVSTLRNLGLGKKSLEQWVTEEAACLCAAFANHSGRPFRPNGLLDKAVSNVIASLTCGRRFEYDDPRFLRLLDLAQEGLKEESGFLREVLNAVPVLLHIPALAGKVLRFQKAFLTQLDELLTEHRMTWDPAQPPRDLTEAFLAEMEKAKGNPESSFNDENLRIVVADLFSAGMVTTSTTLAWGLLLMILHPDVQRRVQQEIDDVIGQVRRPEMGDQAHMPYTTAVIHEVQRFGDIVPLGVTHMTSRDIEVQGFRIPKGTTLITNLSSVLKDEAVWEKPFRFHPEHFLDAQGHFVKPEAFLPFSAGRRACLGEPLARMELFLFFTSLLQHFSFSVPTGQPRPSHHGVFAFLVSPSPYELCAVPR
Cytochrome P450 2C9, sequence (P11712 whole entry): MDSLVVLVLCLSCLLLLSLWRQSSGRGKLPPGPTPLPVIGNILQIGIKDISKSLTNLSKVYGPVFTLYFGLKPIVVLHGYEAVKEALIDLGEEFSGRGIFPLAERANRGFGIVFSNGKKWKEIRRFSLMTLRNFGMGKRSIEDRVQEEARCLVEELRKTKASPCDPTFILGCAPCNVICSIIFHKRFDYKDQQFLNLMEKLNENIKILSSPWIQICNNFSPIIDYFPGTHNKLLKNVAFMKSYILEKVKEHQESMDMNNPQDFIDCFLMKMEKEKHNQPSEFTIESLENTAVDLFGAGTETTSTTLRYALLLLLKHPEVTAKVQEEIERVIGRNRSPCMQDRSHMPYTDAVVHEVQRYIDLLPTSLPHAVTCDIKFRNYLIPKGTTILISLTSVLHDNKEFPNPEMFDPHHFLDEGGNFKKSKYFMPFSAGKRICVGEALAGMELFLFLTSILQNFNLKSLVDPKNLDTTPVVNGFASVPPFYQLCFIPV
Cytochrome P450 2C19, sequence (P33261 whole entry): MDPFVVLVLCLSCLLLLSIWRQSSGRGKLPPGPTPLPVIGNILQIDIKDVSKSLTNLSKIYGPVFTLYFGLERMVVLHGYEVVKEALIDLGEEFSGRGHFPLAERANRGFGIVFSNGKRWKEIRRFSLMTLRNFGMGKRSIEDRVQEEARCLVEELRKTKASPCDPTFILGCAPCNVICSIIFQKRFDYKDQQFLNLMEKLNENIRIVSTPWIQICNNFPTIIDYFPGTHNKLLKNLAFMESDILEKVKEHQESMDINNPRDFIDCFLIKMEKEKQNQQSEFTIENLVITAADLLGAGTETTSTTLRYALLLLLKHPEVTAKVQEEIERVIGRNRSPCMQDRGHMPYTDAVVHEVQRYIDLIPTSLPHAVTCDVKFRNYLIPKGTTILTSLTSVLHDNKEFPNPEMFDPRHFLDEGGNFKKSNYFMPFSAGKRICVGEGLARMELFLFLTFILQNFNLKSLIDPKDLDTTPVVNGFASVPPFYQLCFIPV

SMILES | IC50 at 6 h [1] | MNTC at 72 h [2] | pIC50 (Cytochrome P450 2C9) | pIC50 (Cytochrome P450 3A4) | Ratio IC50 [3] | inhibition at 50 µM (Trypanosoma cruzi) | inhibition (Trypanosoma brucei [4]) | pIC50 (Cytochrome P450 2C19) | pIC50 (Cytochrome P450 2D6) | pIC50 (Pteridine reductase 1) | pIC50 (Cytochrome P450 1A2) | GI50 [5] | pIC50 [6] | inhibition at 10 µM (Trypanosoma brucei [7]) | GI50 at 48 h [9] | inhibition [11] | growth inhibition (GI) (Leishmania infantum) | pIC50 [12] | growth inhibition (GI) (Trypanosoma cruzi) | other results
N#Cc1ccc(CSc2ccc3nc(N)sc3c2)cc1 | < 10 µM | > 25 µM | 4.60 to 5.00 | > 5.00 | 2 to 100 | 27.3% | > 60% | > 5.00 | > 5.00 | 4.91 | < 4.60 | > 25 µM | 6.46 | 29 to 35% | > 25 µM | > 60% | Non-Toxic | – | – | growth inhibition (GI) (Trypanosoma brucei [8]): 63%; Ratio (Trypanosoma brucei [10]): 1.3
Nc1nc2ccc(C(=O)NCc3ccc(Cl)c(Cl)c3)cc2s1 | < 10 µM | > 25 µM | < 4.60 | > 5.00 | 2 to 100 | – | > 60% | > 5.00 | > 5.00 | 4.82 | < 4.60 | > 25 µM | 5.27 | 5% | > 25 µM | > 60% | – | < 4.60 | Non-Toxic | inhibition at 10 µM (Leishmania infantum; Leishmania infantum, THP-1, 72 h, read-out: GI): 5%
Nc1nc2ccc(C(=O)NCc3ccccc3[N+](=O)[O-])cc2s1 | < 10 µM | > 25 µM | < 4.60 | > 5.00 | 2 to 100 | 19% | > 60% | < 4.60 | < 4.60 | 5.45 | < 4.60 | > 25 µM | 5.19 | 18% | > 25 µM | > 60% | Non-Toxic | < 4.60 | – | –
COC(=O)c1ccc(CNC(=O)c2ccc3nc(N)sc3c2)cc1 | > 25 µM | > 25 µM | 4.60 to 5.00 | < 4.60 | 2 to 100 | – | > 60% | < 4.60 | < 4.60 | 4.44 | < 4.60 | > 25 µM | 4.78 | 16% | > 25 µM | > 60% | Non-Toxic | < 4.60 | Non-Toxic | –
Nc1nc2ccc(C(=O)NCc3ccccc3N)cc2s1 | > 25 µM | > 25 µM | < 4.60 | 4.60 to 5.00 | 2 to 100 | 6.1% | > 60% | < 4.60 | 4.60 to 5.00 | 4.19 | < 4.60 | > 25 µM | 4.86 | 8% | > 25 µM | > 60% | Non-Toxic | < 4.60 | – | –
